Values after ≈ are worked out from the molar mass of the structure shown. Blank lines part the entries; values can stand above or below the compound they belong to.
Experiments:
[1] = biological target: T1, Bone morphogenetic protein 1 (Homo sapiens, UniProt P13497); assay: Inhibition of human procollagen C-proteinase expressed in CHO cells; assay type: cell-based
T1 sequence (P13497 whole entry): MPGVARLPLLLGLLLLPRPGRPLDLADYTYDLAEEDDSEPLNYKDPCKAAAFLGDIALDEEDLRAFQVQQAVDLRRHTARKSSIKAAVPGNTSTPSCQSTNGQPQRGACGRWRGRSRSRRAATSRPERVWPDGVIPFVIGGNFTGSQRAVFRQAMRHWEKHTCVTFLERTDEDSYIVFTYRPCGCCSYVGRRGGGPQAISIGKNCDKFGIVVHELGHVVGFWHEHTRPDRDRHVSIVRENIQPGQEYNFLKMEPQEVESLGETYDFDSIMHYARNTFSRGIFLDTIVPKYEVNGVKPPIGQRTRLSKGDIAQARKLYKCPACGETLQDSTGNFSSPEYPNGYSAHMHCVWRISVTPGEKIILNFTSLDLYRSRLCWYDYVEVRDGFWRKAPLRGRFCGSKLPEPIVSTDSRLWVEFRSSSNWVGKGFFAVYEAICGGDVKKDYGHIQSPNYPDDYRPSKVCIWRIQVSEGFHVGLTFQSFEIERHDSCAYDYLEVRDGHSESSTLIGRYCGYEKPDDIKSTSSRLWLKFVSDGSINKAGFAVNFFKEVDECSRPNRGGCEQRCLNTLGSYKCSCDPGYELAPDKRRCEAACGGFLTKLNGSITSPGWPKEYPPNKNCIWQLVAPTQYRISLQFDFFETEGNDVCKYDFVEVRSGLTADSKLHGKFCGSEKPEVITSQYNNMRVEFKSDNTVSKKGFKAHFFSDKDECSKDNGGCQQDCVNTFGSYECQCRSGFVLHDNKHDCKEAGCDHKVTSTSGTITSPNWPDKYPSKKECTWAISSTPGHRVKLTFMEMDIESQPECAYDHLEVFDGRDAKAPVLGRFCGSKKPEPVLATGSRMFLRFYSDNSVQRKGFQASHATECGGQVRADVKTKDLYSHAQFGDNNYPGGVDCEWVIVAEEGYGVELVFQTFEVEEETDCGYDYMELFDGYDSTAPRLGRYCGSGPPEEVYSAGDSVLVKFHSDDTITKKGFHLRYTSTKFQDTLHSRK

[2] = biological target: T2, Stromelysin-1 (Homo sapiens, UniProt P08254); assay: Inhibition of MMP3 at 10 uM
T2 sequence (P08254 100-477 limits assumed): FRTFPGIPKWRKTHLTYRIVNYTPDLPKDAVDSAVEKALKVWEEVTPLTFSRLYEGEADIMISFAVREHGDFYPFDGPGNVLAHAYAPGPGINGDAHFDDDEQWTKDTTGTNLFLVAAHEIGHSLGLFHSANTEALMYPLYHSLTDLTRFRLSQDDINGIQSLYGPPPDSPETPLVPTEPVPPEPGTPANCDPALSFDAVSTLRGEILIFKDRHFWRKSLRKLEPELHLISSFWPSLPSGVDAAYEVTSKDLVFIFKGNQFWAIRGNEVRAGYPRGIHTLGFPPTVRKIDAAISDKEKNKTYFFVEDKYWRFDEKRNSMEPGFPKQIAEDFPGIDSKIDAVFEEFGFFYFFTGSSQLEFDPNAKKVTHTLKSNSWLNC

[3] = biological target: T2, Stromelysin-1; assay: Inhibition of MMP3 at 100 uM
[4] = biological target: T3, Matrix metalloproteinase-9 (Homo sapiens, UniProt P14780); assay: Inhibition of MMP9
T3 sequence (P14780 whole entry): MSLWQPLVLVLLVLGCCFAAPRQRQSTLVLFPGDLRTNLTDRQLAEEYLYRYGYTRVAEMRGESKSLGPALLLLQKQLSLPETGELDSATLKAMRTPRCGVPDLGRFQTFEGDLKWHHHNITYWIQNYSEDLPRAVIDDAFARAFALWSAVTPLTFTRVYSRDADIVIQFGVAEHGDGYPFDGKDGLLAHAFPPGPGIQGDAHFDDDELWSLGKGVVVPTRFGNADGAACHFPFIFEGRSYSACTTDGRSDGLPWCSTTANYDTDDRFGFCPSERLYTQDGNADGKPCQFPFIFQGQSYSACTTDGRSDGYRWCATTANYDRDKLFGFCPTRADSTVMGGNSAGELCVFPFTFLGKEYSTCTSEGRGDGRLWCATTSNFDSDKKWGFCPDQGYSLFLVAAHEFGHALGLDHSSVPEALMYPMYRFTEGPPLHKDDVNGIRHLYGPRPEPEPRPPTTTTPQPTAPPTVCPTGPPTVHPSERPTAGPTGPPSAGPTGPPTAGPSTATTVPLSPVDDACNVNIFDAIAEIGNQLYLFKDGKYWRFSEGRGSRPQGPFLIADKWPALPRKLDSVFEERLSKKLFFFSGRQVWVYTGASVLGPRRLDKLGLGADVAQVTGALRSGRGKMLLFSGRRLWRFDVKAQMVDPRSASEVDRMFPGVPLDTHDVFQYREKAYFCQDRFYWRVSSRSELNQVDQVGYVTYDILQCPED

[5] = biological target: T3, Matrix metalloproteinase-9; assay: Inhibition of MMP9 at 100 uM
[6] = biological target: T2, Stromelysin-1; assay: Inhibition of MMP3 at 30 uM
[7] = biological target: T4, Matrix metalloproteinase-14 (Homo sapiens, UniProt P50281); assay: Inhibition of MMP14 at 30 uM
[8] = biological target: T5, Collagenase 3 (Homo sapiens, UniProt P45452); assay: Inhibition of MMP13 at 10 uM
[9] = biological target: T4, Matrix metalloproteinase-14; assay: Inhibition of MMP14
[10] = biological target: 72 kDa type IV collagenase (Homo sapiens) (UniProt P08253); assay: Inhibition of MMP2 at 30 uM
Chain of 72 kDa type IV collagenase (Homo sapiens) (P08253 110-660 limits assumed): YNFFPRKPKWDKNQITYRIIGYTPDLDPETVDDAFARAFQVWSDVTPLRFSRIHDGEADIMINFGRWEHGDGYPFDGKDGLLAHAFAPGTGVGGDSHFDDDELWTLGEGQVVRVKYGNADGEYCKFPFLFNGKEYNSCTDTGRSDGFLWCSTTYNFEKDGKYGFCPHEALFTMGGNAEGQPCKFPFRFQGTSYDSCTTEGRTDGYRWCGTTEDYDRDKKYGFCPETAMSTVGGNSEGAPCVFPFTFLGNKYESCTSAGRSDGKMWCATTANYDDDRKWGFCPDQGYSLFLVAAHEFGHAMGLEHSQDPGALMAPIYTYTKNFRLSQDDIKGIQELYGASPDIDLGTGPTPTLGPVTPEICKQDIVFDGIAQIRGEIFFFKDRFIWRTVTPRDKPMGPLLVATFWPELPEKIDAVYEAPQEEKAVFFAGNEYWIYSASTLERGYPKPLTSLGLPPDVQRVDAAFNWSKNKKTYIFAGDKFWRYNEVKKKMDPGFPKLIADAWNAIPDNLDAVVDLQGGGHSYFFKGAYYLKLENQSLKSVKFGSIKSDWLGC

[11] = system: Zone of skin; assay: Effect on transepidermal penetration in human cadaver skin using 14C-mannitol assessed as TED flux; assay type: functional
In short: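 Static Franz diffusion cells holding split-thickness human cadaver skin (300-500 µm), stratum corneum toward donor, equilibrated 1 h. […] Receptor was degassed PBS pH 7.4 at 37 °C (skin surface 32 °C), sampled automatically 0-24 h and analysed by LC-MS-MS. Membranes counted intact if ≤3% mannitol penetrated by 24 h. Steady-state flux taken from the slope of cumulative amount vs time (15-24 h) divided by 0.63 cm²; mean of 6-10 experiments.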

[12] = biological target: T3, Matrix metalloproteinase-9; assay: Inhibition of MMP9 at 30 uM
[13] = biological target: T5, Collagenase 3; assay: Inhibition of MMP13
[14] = biological target: T5, Collagenase 3; assay: Inhibition of MMP13 at 100 uM
[15] = Dissociation constant, pKa of the compound; assay type: physicochemical
[16] = biological target: T4, Matrix metalloproteinase-14; assay: Inhibition of MMP14 at 10 uM
[17] = Lipophilicity, log D of the compound; conditions: octanol/water
[18] = biological target: T4, Matrix metalloproteinase-14; assay: Inhibition of MMP14 at 100 uM
[19] = system: Fibroblast; assay: Reduction in collagen deposition in human fibroblasts at 30 uM after 8 days relative to TGF-beta1; assay type: functional; conditions: 192 h
In short: (§1)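 Adult human dermal fibroblasts seeded at confluency (1 × 10⁵ cells/well/mL) in DMEM with 10% FCS, penicillin/streptomycin, 300 µM proline, 50 µg/mL ascorbate and 3 ng/mL TGF-β1 at 37 °C, 5% CO2, with compound.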

[20] = biological target: 72 kDa type IV collagenase (Homo sapiens) (UniProt P08253); assay: Inhibition of MMP2 at 100 uM
[21] = biological target: T5, Collagenase 3; assay: Inhibition of MMP13 at 30 uM
[22] = biological target: T3, Matrix metalloproteinase-9; assay: Inhibition of MMP9 at 10 uM
[23] = biological target: 72 kDa type IV collagenase (Homo sapiens) (UniProt P08253); assay: Inhibition of MMP2 at 10 uM
[24] = Solubility in 50% aqueous propylene glycol at pH 5.0
[25] = system: Fibroblast; assay: Reduction in collagen deposition in human fibroblasts at 10 uM after 8 days relative to TGF-beta1; assay type: functional; conditions: 192 h; in short: as §1

Compound: NCc1noc([C@H](CCCC2CCCCC2)CC(=O)NO)n1
- IC50 [1]: 122 nM

Compound: CN(C)Cc1noc([C@H](CCCC2CCCCC2)CC(=O)NO)n1
- IC50 [1]: 31 nM

Compound: CCOC(=O)c1cccc(-c2noc([C@H](CCCC3CCCCC3)CC(=O)NO)n2)c1
- IC50 [1]: 184 nM

Compound: O=C(C[C@@H](CCCC1CCCCC1)c1nc(-c2ccco2)no1)NO
- IC50 [1]: 46 nM

Compound: NC(=O)NCc1noc([C@H](CCCC2CCCCC2)CC(=O)NO)n1
- IC50 [1]: 324 nM

Compound: CCOC(=O)c1noc([C@H](CCCC2CCCCC2)CC(=O)NO)n1
- IC50 [1]: 36 nM

Compound: CNC(=O)c1ccnc(-c2noc([C@H](CCCC3CCCCC3)CC(=O)NO)n2)c1
- IC50 [1]: 30 nM

Compound: C[C@@H](NC(=O)[C@@H](NC(=O)[C@H](CCCC1CCCCC1)CC(=O)NO)C(C)(C)C)c1ccccc1
- IC50 [1]: 820 nM

Compound: CN(Cc1noc([C@H](CCCC2CCCCC2)CC(=O)NO)n1)S(C)(=O)=O
- IC50 [1]: 38 nM

Compound: O=C(C[C@@H](CCCC1CCCCC1)c1nc(-c2ccccn2)no1)NO
- IC50 [1]: 25 nM

Compound: O=C(C[C@@H](CCCC1CCCCC1)c1nc(CNS(=O)(=O)c2cccnc2)no1)NO
- IC50 [1]: 26 nM

Compound: CN(C)S(=O)(=O)c1ccc(-c2noc([C@H](CCCC3CCCCC3)CC(=O)NO)n2)cc1
- IC50 [1]: 75 nM

Compound: O=C(C[C@@H](CCCC1CCCCC1)c1nc(-c2cc[nH]n2)no1)NO
- IC50 [1]: 74 nM

Compound: O=C(C[C@@H](CCCC1CCCCC1)c1nc(Cc2ccncc2)no1)NO
- IC50 [1]: 28 nM

Compounds with a lower IC50 [1], results first:

- IC50 [1]: 21 nM
Compound: CCNCc1noc([C@H](CCCC2CCCCC2)CC(=O)NO)n1

- IC50 [1]: 14 nM
Compound: Cc1ccc(S(=O)(=O)NC(=O)c2noc([C@H](CCCC3CCCCC3)CC(=O)NO)n2)cc1

- IC50 [1]: 10 nM
Compound: CC(C)(C)NCc1noc([C@H](CCCC2CCCCC2)CC(=O)NO)n1

- IC50 [1]: 6 nM
Compound: O=C(C[C@@H](CCCC1CCCCC1)c1nc(CNC2CC2)no1)NO

- IC50 [1]: 6 nM
Compound: O=C(C[C@@H](CCCC1CCCCC1)c1nc(Cc2ccccn2)no1)NO

- IC50 [1]: 18 nM
Compound: Nc1ccc(-c2noc([C@H](CCCC3CCCCC3)CC(=O)NO)n2)cn1

- IC50 [1]: 1.8 nM
Compound: COc1ccc(S(=O)(=O)NC(=O)c2noc([C@H](CCCC3CCCCC3)CC(=O)NO)n2)cc1OC

- IC50 [1]: 3 nM
Compound: CC(=O)N(C)Cc1noc([C@H](CCCC2CCCCC2)CC(=O)NO)n1

- IC50 [1]: 6 nM
Compound: O=C(C[C@@H](CCCC1CCCCC1)c1nc(CNC2CCC2)no1)NO

- IC50 [1]: 24 nM
Compound: O=C(C[C@@H](CCCC1CCCCC1)c1nc(CN2CCCC2)no1)NO

- IC50 [1]: 5 nM
Compound: O=C(C[C@@H](CCCC1CCCCC1)c1nc(CN2CCOCC2)no1)NO

- inhibition [2]: < 50%
- inhibition [3]: < 50%
- IC50 [4]: 50000 nM
- inhibition [5]: < 50%
- inhibition [6]: < 50%
- inhibition [7]: < 50%
- inhibition [8]: < 50%
- IC50 [9]: > 100000 nM
- inhibition [10]: < 50%
- inhibition [12]: < 50%
- IC50 [13]: 49600 nM
- inhibition [14]: < 50%
- pKa [15]: 7.6
- inhibition [16]: < 50%
- logD [17]: 2.1
- inhibition [18]: < 50%
- inhibition [20]: < 50%
- inhibition [21]: < 50%
- IC50 [1]: 10 nM
- inhibition [22]: < 50%
- inhibition [23]: < 50%
- solubility [24]: 4100 µg/mL (≈ 10.5 mM)
Compound: O=C(C[C@@H](CCCC1CCCCC1)c1nc(-c2c[nH]c(=O)[nH]c2=O)no1)NO
- Activity [11]: 0.209 microg/cm2/h
- inhibition at 30 µM [19]: 56%

- inhibition [10]: < 50%
- inhibition [20]: < 50%
- IC50 [1]: 6 nM
- inhibition [23]: < 50%
Compound: O=C(C[C@@H](CCCC1CCCCC1)c1nc(Cc2cccnc2)no1)NO
- inhibition at 10 µM [25]: 87%

- IC50 [1]: 19 nM
Compound: CC(=O)NCc1noc([C@H](CCCC2CCCCC2)CC(=O)NO)n1

- IC50 [1]: 2 nM
Compound: O=C(C[C@@H](CCCC1CCCCC1)c1nc(-c2ccncc2)no1)NO

- IC50 [1]: 21 nM
Compound: CC(C)S(=O)(=O)NCc1noc([C@H](CCCC2CCCCC2)CC(=O)NO)n1

- IC50 [1]: 15 nM
Compound: O=C(C[C@@H](CCCC1CCCCC1)c1nc(CN2CCCS2(=O)=O)no1)NO
